# The source made the active and inactive calls. The rule behind the calls is not given here.
# What was measured:
# Nadsonia fulvescens [1] = assay: Antifungal activity against Nadsonia fulvescens ATCC 24236 upto 100 ug/mL after 24 hrs by microtiter plate assay; assay type: functional, organism-based
# In short: (§1)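 Broth microdilution in microtiter plates, following an earlier published method. Each test fungus was inoculated at 1×10^5 spores/mL. Plates were incubated for 24 h at 27 °C, and antifungal activity was then scored.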
# Eremothecium coryli [2] = assay: Antifungal activity against Nematospora coryli ATCC 10647 upto 100 ug/mL after 24 hrs by microtiter plate assay; assay type: functional, organism-based; in short: as §1
# Fusarium oxysporum = assay: Antifungal activity against Fusarium oxysporum CBS 149.25 upto 100 ug/mL after 24 hrs by microtiter plate assay; assay type: functional, organism-based; in short: as §1
# Paecilomyces variotii [3] = assay: Antifungal activity against Paecilomyces variotii ETH 114646 upto 100 ug/mL after 24 hrs by microtiter plate assay; assay type: functional, organism-based; in short: as §1
# Rhodotorula glutinis [4] = assay: Antifungal activity against Rhodotorula glutinis ATCC 26085 upto 100 ug/mL after 24 hrs by microtiter plate assay; assay type: functional, organism-based; in short: as §1
# Nadsonia fulvescens [5] = assay: Antifungal activity against Nadsonia fulvescens ATCC 24236 after 24 hrs by microtiter plate assay; assay type: functional; details: ATCC 24236, 24 h; in short: as §1
# Eremothecium coryli [6] = assay: Antifungal activity against Nematospora coryli ATCC 10647 after 24 hrs by microtiter plate assay; assay type: functional; details: ATCC 10647, 24 h; in short: as §1
# Paecilomyces variotii [7] = assay: Antifungal activity against Paecilomyces variotii ETH 114646 after 24 hrs by microtiter plate assay; assay type: functional; in short: as §1
# Rhodotorula glutinis [8] = assay: Antifungal activity against Rhodotorula glutinis ATCC 26085 after 24 hrs by microtiter plate assay; assay type: functional; details: ATCC 26085, 24 h; in short: as §1
# HeLa = assay: Cytotoxicity against human HeLa S3 cells by Giemsa staining; assay type: functional
# L1210 = assay: Cytotoxicity against mouse L1210 cells by Giemsa staining; assay type: functional
# HL-60 = assay: Cytotoxicity against human HL60 cells by Giemsa staining; assay type: functional
SMILES,Activity (Nadsonia fulvescens [1]),Activity (Eremothecium coryli [2]),Activity (Fusarium oxysporum),Activity (Paecilomyces variotii [3]),Activity (Rhodotorula glutinis [4]),MIC (Nadsonia fulvescens [5]),MIC (Eremothecium coryli [6]),MIC (Paecilomyces variotii [7]),MIC (Rhodotorula glutinis [8]),IC90 (HeLa),IC90 (L1210),IC90 (HL-60)
CCCCC(/C=C(C)/C=C/C=C/C(=O)N1CCCC1CO)OC (configuration not stated),inactive,inactive,inactive,inactive,inactive,,,,,,,
CCCC[C@@H](O)/C=C(C)/C=C/C=C/C(=O)N1CCCC1=O [PECILOCIN],,,,,,1 µg/mL,1 µg/mL,1 µg/mL,1 µg/mL,,,
CCCCC(O)/C=C(C)/C=C/C=C/C(=O)N1CCCC1CO (configuration not stated) [VIRIDITIN],inactive,inactive,inactive,inactive,inactive,,,,,25 µg/mL,25 µg/mL,25 µg/mL
